Measured values from ChEMBL document CHEMBL1833940, “Discovery of 3-(2,6-dichloro-3,5-dimethoxy-phenyl)-1-{6-[4-(4-ethyl-piperazin-1-yl)-phenylamino]-pyrimidin-4-yl}-1-methyl-urea (NVP-BGJ398), a potent and selective inhibitor of the fibroblast growth factor receptor family of receptor tyrosine kinase” (J Med Chem, 2011).
Activity calls are given as the source filed them. No cut-off for these calls is given here.

Experiments:
[1] = target: Phosphatidylinositol 4,5-bisphosphate 3-kinase catalytic subunit delta isoform (Homo sapiens, UniProt O00329); experiment: Inhibition of recombinant PI3Kdelta by luminescent kinase assay
[2] = target: Ephrin type-A receptor 4 (Homo sapiens, UniProt P54764); experiment: Inhibition of recombinant EPHA4
In short: (§1)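 Purified recombinant kinases under optimized conditions with peptide substrates. ATP was set at each kinase's Km. Phosphorylation was read by microfluidic mobility-shift separation of substrate and product; IC50 determined.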

[3] = tested on: Rattus norvegicus; experiment: Inhibition of FGFR autophosphorylation in RT112 tumor bearing nude rowett rat assessed as decrease in pFRS2 concentration at 4.25 to 8.51 mg/kg, po administered as a single dose after 24 hrs by Western blot analysis; format: functional, organism-based
In short: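 RT112 tumor-bearing nude Rowett rats (n = 4) received a single oral dose of monophosphate salt at 4.25 or 8.51 mg/kg free base. Tumors were collected at time points up to 24 h and lysed in Tris/Triton buffer with vanadate and protease inhibitors. Western blots were run for pFRS2(Tyr196) and pMAPK, with total FRS2, total MAPK or β-tubulin as loading controls.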

[4] = tested on: Mus musculus; experiment: Antiangiogenic activity in po dosed FVB mouse agar chamber model assessed as inhibition of b-FGF-induced angiogenesis around the capsule; format: functional, organism-based
In short: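 Female FVB mice implanted subcutaneously with perfluoroalkoxy-Teflon chambers holding 0.8% agar with 20 U/mL heparin, with or without dog VEGF 2 μg/mL or bFGF 0.3 μg/mL. Oral dosing at 10, 30, 50 mg/kg/day in 10% NMP/PEG300 (5 mL/kg), started before implantation and continued 3 days. Capsules were removed 24 h after the last dose. Readout was capsule weight and Tie-2 by ELISA, as % inhibition against vehicle and no-growth-factor background.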

[5] = tested on: Tumour; experiment: Drug uptake in tumor of nude rowett rat bearing human RT112 cells at 8.51 mg/kg, po administered as a single dose after 3 hrs by LC-MS/MS analysis; format: ADME, organism-based, Neoplasm, RT-112; set-up: dose 8.51 mg/kg, route oral; settings: in vivo
In short: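 Nude Rowett rats bearing subcutaneous RT112 tumors (n = 4) received a single gavage of monophosphate salt at 4.25 or 8.51 mg/kg free base in acetate buffer pH 4.6/PEG300. Tumors were collected at intervals after dosing, frozen and homogenized in an equal volume of ice-cold PBS. Compound levels were measured by LC-MS/MS (LOQ 3 ng/mL).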

[6] = target: Tyrosine-protein kinase JAK2 (Homo sapiens, UniProt O60674); experiment: Inhibition of recombinant JAK2
In short: (§2)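 Purified recombinant kinases were tested under optimized conditions with peptide substrates. ATP was set at each kinase's Km. Phosphorylation was read out by microfluidic mobility shift, and IC50 values were determined.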

[7] = target: Protein kinase C alpha type (Homo sapiens, UniProt P17252); experiment: Inhibition of recombinant PKCalpha; in short: as §1
[8] = Volume of distribution at steady state in RT112/luc1 cells implanted athymic nude mouse at 5 mg/kg, iv by LC/MS/MS; format: ADME, organism-based; set-up: dose 5 mg/kg, route intravenous; settings: in vivo, read-out: Vdss
In short: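 Female athymic nude mice carrying subcutaneous RT112/luc1 tumors (ca. 300–400 mm3). Dosing was 5 mg/kg iv by tail vein in NMP/PEG200 (1:9) or 20 mg/kg by oral gavage as a suspension in PEG300/D5W (2:1). Groups (n = 4) were sacrificed from 0.083 to 24 h. Plasma and tumor were measured by LC-MS/MS (LOQ 5 ng/mL, 10 ng/g). Noncompartmental analysis used the linear trapezoidal AUC; F was calculated from dose-normalized AUC.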

[9] = target: Cytochrome P450 2C19 (Homo sapiens, UniProt P33261); experiment: Inhibition of CYP2C19 using CEC as substrate; format: ADME
In short: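 Human CYP450 inhibition was measured with isoform-specific fluorogenic probe substrates: CEC for 1A2 and 2C19, MFC for 2C9, AMMC for 2D6. Incubation was at 37 °C with an NADPH-regenerating system in 384-well format. Metabolite was quantified by fluorescence, and IC50 was obtained by curve fitting.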

[10] = tested on: RT-4; experiment: Antiproliferative activity against human RT4 cells overexpressing wild type FGFR3 after 72 hrs; format: functional, cell-based; settings: RT-4, 72 h
In short: (§3)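 Bladder cancer lines from ATCC or DSMZ were seeded in 96-well plates (RT4, RT112 at 8500 cells/well; others at 5000 cells/well) in growth medium. Compound dilutions or DMSO were added 24 h later and incubated 72 h. Cells were fixed with glutaraldehyde, stained with 0.05% methylene blue and eluted with 3% HCl, then OD650 nm was read.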

[11] = tested on: Rattus norvegicus; experiment: Inhibition of FGFR autophosphorylation in RT112 tumour bearing nude Rowett rat assessed as decrease in pMAPK concentration at 4.25 mg/kg, po administered as a single dose by Western blot analysis; format: functional, organism-based; set-up: dose 4.25 mg/kg
In short: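 RT112 subcutaneous xenografts in female nude Rowett rats (n = 4). Single oral gavage of the monophosphate salt at 4.25 or 8.51 mg/kg (free base equivalents) in acetic acid–acetate buffer pH 4.6/PEG300 (1:1). Tumors were collected at time points up to 24 h, frozen, homogenized and lysed. Western blots probed pFRS2(Tyr196) and pMAPK, with total FRS2, total MAPK or β-tubulin as loading controls.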

[12] = tested on: Tumour; experiment: Dose normalized AUC in tumor of RT112/luc1 cells implanted athymic nude mouse at 20 mg/kg, po by LC/MS/MS analysis; format: ADME, organism-based, Neoplasm; set-up: dose 20 mg/kg, route oral; settings: in vivo
In short: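 Female athymic nude mice carried subcutaneous RT112/luc1 tumors (5×10^6 cells, 50% Matrigel; about 300–400 mm3). Dosing was either 5 mg/kg iv by tail vein in NMP/PEG200 (1:9) or 20 mg/kg oral suspension in PEG300/D5W (2:1). Groups of mice (n = 4) were sacrificed at 0.083–24 h. Plasma and tumor levels were measured by LC-MS/MS (LOQ 5 ng/mL, 10 ng/g).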

[13] = tested on: RT-112; experiment: Antiproliferative activity against human RT112 cells overexpressing wild type FGFR3 after 72 hrs; format: functional, cell-based; settings: RT-112, 72 h; in short: as §3
[14] = target: Proto-oncogene tyrosine-protein kinase Src (Homo sapiens, UniProt P12931); experiment: Inhibition of recombinant SRC; in short: as §2
[15] = tested on: Mus musculus; experiment: Toxicity in athymic nude mouse xenografted with human RT112 cells/luc1 assessed as increase in body weight at 30 mg/kg, po administered for 12 days; settings: in vivo, 288 h
[16] = target: Tyrosine-protein kinase receptor UFO (Homo sapiens, UniProt P30530); experiment: Inhibition of recombinant AXL
In short: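 Purified recombinant kinases under optimized conditions, with peptide substrates and ATP at each kinase's Km. Phosphorylation was read out by microfluidic mobility shift, and IC50 values were obtained.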

[17] = tested on: J82; experiment: Antiproliferative activity against human J82 cells after 72 hrs; format: functional, cell-based; settings: J82, 72 h; in short: as §3
[18] = Apparent terminal half life in Wistar rat at 10 mg/kg, po by LC-MS/MS analysis; format: ADME, organism-based; set-up: dose 10 mg/kg, route oral; settings: in vivo, read-out: t1/2 lambda z (converted)
In short: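 Female Wistar rats. IV: 5 mg/kg into the femoral vein as a solution in NMP/PEG200 (1:9, v/v). Oral: monophosphate salt at 10 mg/kg (free base equivalents) as a solution in acetic acid–acetate buffer pH 4.6/PEG300. Plasma was taken by sublingual bleeding at 0.083–24 h, from staggered groups (n = 4) or one sequentially bled group. Assayed by LC-MS/MS (LOQ 10 ng/mL); noncompartmental analysis.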

Chain of Tyrosine-protein kinase JAK2 (O60674 whole entry): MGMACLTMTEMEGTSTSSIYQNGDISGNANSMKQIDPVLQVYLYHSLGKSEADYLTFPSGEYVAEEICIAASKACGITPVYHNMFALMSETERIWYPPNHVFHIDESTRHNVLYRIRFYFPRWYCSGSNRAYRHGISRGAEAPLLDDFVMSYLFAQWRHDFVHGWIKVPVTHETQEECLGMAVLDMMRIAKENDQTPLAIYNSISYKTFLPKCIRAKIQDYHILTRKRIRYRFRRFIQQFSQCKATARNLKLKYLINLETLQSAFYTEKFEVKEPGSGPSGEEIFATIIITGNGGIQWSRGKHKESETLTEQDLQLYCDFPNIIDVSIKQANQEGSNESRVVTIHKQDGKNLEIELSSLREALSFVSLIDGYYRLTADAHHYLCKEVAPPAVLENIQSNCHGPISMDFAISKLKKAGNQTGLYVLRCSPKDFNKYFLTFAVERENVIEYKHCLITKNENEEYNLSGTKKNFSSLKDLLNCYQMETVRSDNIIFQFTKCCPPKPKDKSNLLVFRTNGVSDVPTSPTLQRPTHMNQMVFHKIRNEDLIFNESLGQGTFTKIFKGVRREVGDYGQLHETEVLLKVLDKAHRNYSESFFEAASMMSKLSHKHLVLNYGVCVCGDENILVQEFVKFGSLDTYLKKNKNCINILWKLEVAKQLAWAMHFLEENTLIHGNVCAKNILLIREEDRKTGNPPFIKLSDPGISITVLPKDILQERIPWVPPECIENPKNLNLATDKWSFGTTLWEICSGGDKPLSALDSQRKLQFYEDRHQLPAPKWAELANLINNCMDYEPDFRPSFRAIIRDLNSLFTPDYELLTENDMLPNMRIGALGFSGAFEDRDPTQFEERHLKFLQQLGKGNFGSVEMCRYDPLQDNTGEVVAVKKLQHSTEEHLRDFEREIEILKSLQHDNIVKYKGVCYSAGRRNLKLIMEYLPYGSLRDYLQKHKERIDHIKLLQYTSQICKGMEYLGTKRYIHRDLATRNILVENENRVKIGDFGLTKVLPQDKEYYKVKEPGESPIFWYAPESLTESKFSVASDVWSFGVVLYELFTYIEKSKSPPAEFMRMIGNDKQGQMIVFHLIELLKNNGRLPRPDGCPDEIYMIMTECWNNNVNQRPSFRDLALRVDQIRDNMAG
Chain of Tyrosine-protein kinase receptor UFO (P30530 whole entry): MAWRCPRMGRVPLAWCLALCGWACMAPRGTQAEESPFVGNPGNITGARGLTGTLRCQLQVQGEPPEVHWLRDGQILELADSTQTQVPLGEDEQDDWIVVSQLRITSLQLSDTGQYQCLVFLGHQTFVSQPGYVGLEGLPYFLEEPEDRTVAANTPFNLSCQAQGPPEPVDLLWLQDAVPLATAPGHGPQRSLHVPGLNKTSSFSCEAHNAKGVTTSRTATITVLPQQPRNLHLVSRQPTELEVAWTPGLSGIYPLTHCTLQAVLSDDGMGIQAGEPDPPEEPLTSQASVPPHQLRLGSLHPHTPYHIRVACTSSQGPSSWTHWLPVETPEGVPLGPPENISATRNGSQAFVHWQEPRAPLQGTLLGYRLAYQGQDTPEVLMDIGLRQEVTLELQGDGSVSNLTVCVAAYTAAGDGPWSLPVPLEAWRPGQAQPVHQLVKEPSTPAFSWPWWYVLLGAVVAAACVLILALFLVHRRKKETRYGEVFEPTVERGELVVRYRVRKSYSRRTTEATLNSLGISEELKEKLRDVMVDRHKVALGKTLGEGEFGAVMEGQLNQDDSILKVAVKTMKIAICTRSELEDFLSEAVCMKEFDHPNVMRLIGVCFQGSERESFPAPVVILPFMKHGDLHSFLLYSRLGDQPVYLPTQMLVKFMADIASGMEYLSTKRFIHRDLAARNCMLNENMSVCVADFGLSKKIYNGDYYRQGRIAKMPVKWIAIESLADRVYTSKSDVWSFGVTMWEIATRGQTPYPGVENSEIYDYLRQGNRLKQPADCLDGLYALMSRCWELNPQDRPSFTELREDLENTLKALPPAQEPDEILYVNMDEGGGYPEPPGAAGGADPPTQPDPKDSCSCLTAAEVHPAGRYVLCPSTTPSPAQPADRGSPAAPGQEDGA
Chain of Cytochrome P450 2C19 (P33261 whole entry, canonical isoform): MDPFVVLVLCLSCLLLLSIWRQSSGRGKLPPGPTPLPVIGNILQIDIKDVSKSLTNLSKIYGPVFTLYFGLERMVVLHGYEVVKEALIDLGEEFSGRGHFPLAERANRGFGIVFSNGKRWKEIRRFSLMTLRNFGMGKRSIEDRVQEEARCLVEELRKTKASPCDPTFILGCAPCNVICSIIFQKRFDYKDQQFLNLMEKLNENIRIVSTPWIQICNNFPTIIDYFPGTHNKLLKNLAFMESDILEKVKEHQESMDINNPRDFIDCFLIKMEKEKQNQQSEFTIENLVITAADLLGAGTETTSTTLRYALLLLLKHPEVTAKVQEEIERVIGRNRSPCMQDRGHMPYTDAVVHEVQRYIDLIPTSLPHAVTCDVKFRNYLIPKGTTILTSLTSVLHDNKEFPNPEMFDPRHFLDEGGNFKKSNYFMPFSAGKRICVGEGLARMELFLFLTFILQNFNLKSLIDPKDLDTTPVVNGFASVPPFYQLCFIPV
Chain of Ephrin type-A receptor 4 (P54764 whole entry): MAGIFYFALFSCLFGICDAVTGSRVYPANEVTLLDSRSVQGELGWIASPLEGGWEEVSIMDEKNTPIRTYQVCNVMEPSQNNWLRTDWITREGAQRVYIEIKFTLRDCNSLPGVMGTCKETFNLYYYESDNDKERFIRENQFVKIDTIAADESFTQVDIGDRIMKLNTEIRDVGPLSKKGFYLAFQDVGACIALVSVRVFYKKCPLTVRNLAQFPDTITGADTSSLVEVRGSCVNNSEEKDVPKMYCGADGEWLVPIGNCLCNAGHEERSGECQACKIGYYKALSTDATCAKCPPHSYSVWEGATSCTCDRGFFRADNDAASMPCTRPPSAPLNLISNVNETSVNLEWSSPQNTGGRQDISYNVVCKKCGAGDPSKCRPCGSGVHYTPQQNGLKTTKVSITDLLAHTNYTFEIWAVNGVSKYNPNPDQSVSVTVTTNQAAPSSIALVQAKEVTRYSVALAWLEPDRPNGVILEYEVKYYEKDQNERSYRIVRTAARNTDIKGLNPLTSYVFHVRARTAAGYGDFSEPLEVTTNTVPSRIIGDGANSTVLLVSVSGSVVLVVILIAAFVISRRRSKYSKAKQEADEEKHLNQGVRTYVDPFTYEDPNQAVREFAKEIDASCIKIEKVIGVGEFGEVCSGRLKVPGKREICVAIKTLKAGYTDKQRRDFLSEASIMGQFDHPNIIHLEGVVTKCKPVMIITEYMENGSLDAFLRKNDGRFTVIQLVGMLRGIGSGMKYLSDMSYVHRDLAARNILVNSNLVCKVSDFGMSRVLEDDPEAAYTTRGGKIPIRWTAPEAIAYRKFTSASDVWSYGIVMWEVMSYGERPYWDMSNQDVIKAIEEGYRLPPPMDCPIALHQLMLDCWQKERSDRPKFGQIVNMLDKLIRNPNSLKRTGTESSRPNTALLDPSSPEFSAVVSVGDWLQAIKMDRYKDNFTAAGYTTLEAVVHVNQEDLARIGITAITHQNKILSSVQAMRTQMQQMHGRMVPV
Chain of Proto-oncogene tyrosine-protein kinase Src (P12931 2-536 limits assumed): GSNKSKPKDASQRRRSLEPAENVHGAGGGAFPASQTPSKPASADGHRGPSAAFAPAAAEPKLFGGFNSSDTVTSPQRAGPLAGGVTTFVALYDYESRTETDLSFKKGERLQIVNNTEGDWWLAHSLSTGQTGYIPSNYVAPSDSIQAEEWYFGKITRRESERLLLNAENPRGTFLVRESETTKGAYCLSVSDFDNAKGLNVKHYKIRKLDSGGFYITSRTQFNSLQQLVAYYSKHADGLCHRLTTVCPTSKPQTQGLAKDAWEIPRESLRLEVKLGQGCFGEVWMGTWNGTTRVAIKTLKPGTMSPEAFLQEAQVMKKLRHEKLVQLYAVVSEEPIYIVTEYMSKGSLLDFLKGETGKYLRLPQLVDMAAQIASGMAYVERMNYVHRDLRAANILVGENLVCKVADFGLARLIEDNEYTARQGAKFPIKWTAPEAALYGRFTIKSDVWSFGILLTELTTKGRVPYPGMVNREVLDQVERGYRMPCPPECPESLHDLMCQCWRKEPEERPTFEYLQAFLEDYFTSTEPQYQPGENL

With `CCN1CCN(c2ccc(Nc3cc(N(C)C(=O)Nc4c(Cl)c(OC)cc(OC)c4Cl)ncn3)cc2)CC1.O=P(O)(O)O` [INFIGRATINIB PHOSPHATE] the IC50 [1] was over 9 µM, the IC50 [2] was over 10 µM and the inhibition [3] was “inactive”. For the same molecule, the inhibition [4] was “Dose-dependent effect”, the Drug uptake [5] was 1.96 nmol/g and the IC50 [6] was over 10 µM. It also gave an IC50 [7] of over 10 µM, a Vd [8] of 26 L/kg and an IC50 [9] of over 10 µM. The IC50 [10] was 30 nM, the inhibition [11] was “Active” and the AUC/dose [12] was 1.85 nmol·h/g. It also gave an IC50 [13] of 5 nM, an IC50 [14] of over 10 µM and an Activity [15] of 10%. For the same molecule, the IC50 [16] was over 10 µM, the IC50 [17] was over 3000 nM and the half-life [18] was 288 min.
